# Data published in ChEMBL document CHEMBL1136770, “The pharmacophore of short cationic antibacterial peptides” (2003).
# Non-standard residues stand in square brackets, D forms with d. Residues, ends and D or L forms follow the SMILES beside them. *: point of attachment. OBn = c1ccc(CO*)cc1
# What was measured:
# Format in all cases: functional
# Staphylococcus aureus [1] = assay: Minimum inhibitory concentration against methicillin-resistant Staphylococcus aureus (ATCC 33591)
# Staphylococcus aureus [2] = assay: Minimum inhibitory concentration against Staphylococcus aureus
# In short: (§1)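 Broth microdilution, inoculum 2 × 10⁶ cfu/mL, in 1% Bacto Peptone water, overnight at 37 °C. At least three independent dilutions tested in parallel. Gentamicin susceptibility run as internal standard.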
# [3] = test system: Staphylococcus epidermidis; assay: Minimum inhibitory concentration against methicillin-resistant Staphylococcus epidermidis (ATCC 27626)
# Escherichia coli = assay: Minimum inhibitory concentration against Escherichia coli; in short: as §1
Compound,MIC (Staphylococcus aureus [1]) [µg/mL],MIC (Staphylococcus aureus [2]) [µg/mL],MIC [3] [µg/mL],MIC (Escherichia coli) [µg/mL]
NC(N)=NCCC[C@H](N)C(=O)N[C@@H](Cc1c[nH]c2ccccc12)C(=O)N[C@H](CCCN=C(N)N)C(=O)N[C@H](Cc1c[nH]c2ccccc12)C(=O)OCc1ccccc1,2.5,5,2.5,75
NC(N)=NCCC[C@H](N)C(=O)N[C@@H](Cc1c[nH]c2ccccc12)C(=O)OCc1ccccc1,15,15,10,> 200
NC(N)=NCCC[C@@H](N)C(=O)N[C@@H](Cc1c[nH]c2ccccc12)C(=O)OCc1ccccc1,25,25,25,> 200
NC(N)=NCCC[C@H](NC(=O)[C@H](Cc1c[nH]c2ccccc12)NC(=O)[C@@H](N)CCCN=C(N)N)C(=O)N[C@@H](Cc1c[nH]c2ccccc12)C(=O)OCc1ccccc1,2.5,2.5,2.5,50
COC(=O)[C@H](CCCN=C(N)N)NC(=O)[C@H](Cc1c[nH]c2ccccc12)NC(=O)C1CCCCC1,,> 200,,> 200
NC(N)=NCCC[C@H](N)C(=O)N[C@H](Cc1c[nH]c2ccccc12)C(=O)OCc1ccccc1,50,50,25,> 200
NC(N)=NCCC[C@H](N)C(=O)N[C@@H](Cc1ccccc1)C(=O)OCc1ccccc1,200,200,75,> 200
NC(N)=NCCC[C@@H](N)C(=O)N[C@H](Cc1c[nH]c2ccccc12)C(=O)OCc1ccccc1,50,50,20,> 200
NC(N)=NCCC[C@H](NC(=O)[C@@H](N)Cc1c[nH]c2ccccc12)C(=O)N[C@@H](Cc1c[nH]c2ccccc12)C(=O)OCc1ccccc1,5,5,5,75
N=C(N)NCCC[C@H](NC(=O)C1CCCCC1)C(=O)N[C@@H](Cc1c[nH]c2ccccc12)C(=O)OCc1ccccc1,,25,,200
NC(N)=NCCC[C@@H](NC(=O)[C@H](N)Cc1c[nH]c2ccccc12)C(=O)N[C@H](Cc1c[nH]c2ccccc12)C(=O)OCc1ccccc1,5,5,5,75
NC(N)=NCCC[C@H](NC(=O)[C@H](N)Cc1c[nH]c2ccccc12)C(=O)N[C@@H](Cc1c[nH]c2ccccc12)C(=O)OCc1ccccc1,20,20,10,75
COC(=O)[C@H](CCCN=C(N)N)NC(=O)[C@H](Cc1c[nH]c2ccccc12)NC(=O)Cc1c[nH]c2ccccc12,,200,,200
N=C(N)NCCC[C@H](NC(=O)Cc1c[nH]c2ccccc12)C(=O)N[C@@H](Cc1c[nH]c2ccccc12)C(=O)OCc1ccccc1,,20,,150
NC(=O)[C@H](CCCN=C(N)N)NC(=O)[C@H](Cc1c[nH]c2ccccc12)NC(=O)[C@@H](N)CCCN=C(N)N (H-Arg-Trp-Arg-NH2),,> 200,,> 200
NCCCC[C@H](N)C(=O)N[C@@H](Cc1c[nH]c2ccccc12)C(=O)OCc1ccccc1 (H-Lys-Trp-OBn),25,50,25,> 200
NCCCC[C@H](N)C(=O)N[C@H](Cc1c[nH]c2ccccc12)C(=O)OCc1ccccc1 (H-Lys-[dW]-OBn),50,75,25,> 200
NC(N)=NCCC[C@H](NC(=O)[C@@H](N)Cc1ccccc1)C(=O)OCc1ccccc1 (H-Phe-Arg-OBn),200,> 200,200,> 200
NC(=O)[C@H](CCCN=C(N)N)NC(=O)[C@H](Cc1c[nH]c2ccccc12)NC(=O)[C@H](Cc1c[nH]c2ccccc12)NC(=O)[C@@H](N)CCCN=C(N)N (H-RWWR-NH2),,100,,> 200

Compound,MIC (Staphylococcus aureus [1]) [µg/mL],MIC (Staphylococcus aureus [2]) [µg/mL],MIC [3] [µg/mL],MIC (Escherichia coli) [µg/mL]
COC(=O)[C@H](CCCN=C(N)N)NC(=O)[C@H](Cc1c[nH]c2ccccc12)NC(=O)[C@H](Cc1c[nH]c2ccccc12)NC(=O)[C@@H](N)CCCN=C(N)N (H-RWWR-OMe),50,75,15,> 200
NC(N)=NCCC[C@H](NC(=O)[C@@H](N)Cc1c[nH]c2ccccc12)C(=O)OCc1ccccc1 (H-Trp-Arg-OBn),75,200,75,> 200
COC(=O)[C@H](CCCN=C(N)N)NC(=O)[C@@H](N)Cc1c[nH]c2ccccc12 (H-Trp-Arg-OMe),> 200,> 200,> 200,> 200
NC(=O)[C@H](Cc1c[nH]c2ccccc12)NC(=O)[C@H](CCCN=C(N)N)NC(=O)[C@@H](N)Cc1c[nH]c2ccccc12 (H-Trp-Arg-Trp-NH2),,100,,> 200
COC(=O)[C@H](CCCN=C(N)N)NC(=O)[C@H](Cc1c[nH]c2ccccc12)NC(=O)[C@@H](N)Cc1c[nH]c2ccccc12 (H-Trp-Trp-Arg-OMe),200,> 200,100,> 200
NC(=O)[C@H](Cc1c[nH]c2ccccc12)NC(=O)[C@H](CCCN=C(N)N)NC(=O)[C@H](CCCN=C(N)N)NC(=O)[C@@H](N)Cc1c[nH]c2ccccc12 (H-WRRW-NH2),,200,,> 200
NC(=O)[C@H](CCCN=C(N)N)NC(=O)[C@H](Cc1c[nH]c2ccccc12)NC(=O)[C@H](CCCN=C(N)N)NC(=O)[C@@H](N)Cc1c[nH]c2ccccc12 (H-WRWR-NH2),,200,,> 200
COC(=O)[C@H](CCCN=C(N)N)NC(=O)[C@H](Cc1c[nH]c2ccccc12)NC(=O)[C@H](CCCN=C(N)N)NC(=O)[C@@H](N)Cc1c[nH]c2ccccc12 (H-WRWR-OMe),100,> 200,75,> 200
NCCCC[C@@H](N)C(=O)N[C@@H](Cc1c[nH]c2ccccc12)C(=O)OCc1ccccc1 (H-[dK]-Trp-OBn),50,75,25,> 200
H-RRRWWW-NH2,,5,,5
H-RWRWR-NH2,,25,,200
H-RWRWRW-NH2,,5,,5
H-RWWWRR-NH2,,5,,25
H-WRWRW-NH2,,10,,15
H-WRWRWR-NH2,,7.5,,10
H-WRWRY-NH2,,50,,100
H-WRYRW-NH2,,50,,100
H-WWRRRW-NH2,,10,,25
